Reference: ChEMBL document CHEMBL1125194, “Probing the bradykinin receptor: mapping the geometric topography using ethers of hydroxyproline in novel peptides” (J Med Chem, 1991)

Key:
[1] = Binding affinity of compound was measured for bradykinin receptor in guinea pig ileum; type: tissue-based, Cavia porcellus
[2] = Antagonistic activity of compound was measured for bradykinin receptor in guinea pig ileum; type: functional, tissue-based; conditions: Cavia porcellus, read-out: pA2 (converted)
Method in brief: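 Guinea pig ileal longitudinal muscle strips, which express only B2 receptors. Cumulative bradykinin dose-response curves were run without and with increasing antagonist concentrations (0.1-0.3 μM), and antagonism was expressed as pA2. Agonist activity was also checked at concentrations up to 10 μM.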

[3] = Antagonistic activity of compound was measured in SV-T2 cells; type: functional, cell-based; conditions: Mus musculus, read-out: pA2 (converted)
Method in brief: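 SV-T2 fibroblasts, which express only B2 receptors. Antagonism of bradykinin-stimulated prostaglandin synthesis was measured and expressed as pA2. Agonist activity was also checked at concentrations up to 10 μM.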

SMILES	Ki [1] [nM]	Kb [2] [nM]	Kb [3] [nM]
CO[C@H]1C[C@@H](C(=O)N2Cc3ccccc3C[C@H]2C(=O)N[C@@H](CCCN=C(N)N)C(=O)O)N(C(=O)[C@H](CO)NC(=O)[C@@H](NC(=O)CNC(=O)[C@@H]2C[C@H](O)CN2C(=O)[C@@H]2CCCN2C(=O)[C@H](CCCN=C(N)N)NC(=O)[C@H](N)CCCN=C(N)N)c2cccs2)C1	102	8910	251
CCCO[C@@H]1C[C@@H](C(=O)N2Cc3ccccc3C[C@H]2C(=O)N[C@@H](CCCN=C(N)N)C(=O)O)N(C(=O)[C@H](CO)NC(=O)[C@@H](NC(=O)CNC(=O)[C@@H]2C[C@H](O)CN2C(=O)[C@@H]2CCCN2C(=O)[C@H](CCCN=C(N)N)NC(=O)[C@H](N)CCCN=C(N)N)c2cccs2)C1	0.77	24.5	1.58
CCCO[C@@H]1C[C@@H](C(=O)N2C3CCCCC3C[C@H]2C(=O)N[C@@H](CCCN=C(N)N)C(=O)O)N(C(=O)[C@H](CO)NC(=O)[C@@H](NC(=O)CNC(=O)[C@@H]2C[C@H](O)CN2C(=O)[C@@H]2CCCN2C(=O)[C@H](CCCN=C(N)N)NC(=O)[C@H](N)CCCN=C(N)N)c2cccs2)C1 (stereo partly drawn)	0.16	2.88	0.251
CCCO[C@H]1C[C@@H](C(=O)N2Cc3ccccc3C[C@H]2C(=O)N[C@@H](CCCN=C(N)N)C(=O)O)N(C(=O)[C@H](CO)NC(=O)[C@@H](NC(=O)CNC(=O)[C@@H]2C[C@H](O)CN2C(=O)[C@@H]2CCCN2C(=O)[C@H](CCCN=C(N)N)NC(=O)[C@H](N)CCCN=C(N)N)c2cccs2)C1	144	5750	158
CO[C@@H]1C[C@@H](C(=O)N2Cc3ccccc3CC2C(=O)N[C@@H](CCCN=C(N)N)C(=O)O)N(C(=O)[C@H](CO)NC(=O)[C@@H](NC(=O)CNC(=O)[C@@H]2C[C@H](O)CN2C(=O)[C@@H]2CCCN2C(=O)[C@H](CCCN=C(N)N)NC(=O)[C@H](N)CCCN=C(N)N)c2cccs2)C1 (stereo partly drawn)	2.12	186	3.98
NC(N)=NCCC[C@@H](N)C(=O)N[C@@H](CCCN=C(N)N)C(=O)N1CCC[C@H]1C(=O)N1C[C@H](O)C[C@H]1C(=O)NCC(=O)N[C@@H](Cc1ccccc1)C(=O)N[C@@H](CO)C(=O)N[C@H](Cc1ccccc1)C(=O)N[C@@H](Cc1ccccc1)C(=O)N[C@@H](CCCN=C(N)N)C(=O)O	57.9	1510	10
